In ChEMBL document CHEMBL4665630, “Synthesis and biological evaluation of anthraquinone derivatives as allosteric phosphoglycerate mutase 1 inhibitors for cancer treatment” (Eur J Med Chem, 2019) one finds IC50 data, which are given here for 24 molecules.

In one assay the test system is PC-9. Nature of the assay: Antiproliferative activity against human PC-9 cells assessed as reduction in cell viability measured after 72 hrs by MTT assay. The conditions noted are these: PC-9, 72 h. In kind it is functional, cell-based. Put shortly: (§1)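 Cells grown in RPMI-1640 (H1299, PC9) or F-12K (A549) with 10% FBS and penicillin/streptomycin; 2000 H1299 or A549 or 1000 PC9 cells per well, attached 24 h, exposed to inhibitor 72 h; MTT 0.5 mg/mL for 4 h, absorbance at 570 nm; mean ± s.d., n=3.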
A general note: Tetrazolium dyes change colour on reduction, which living cells bring about.

A further assay relates to A549. Description: Antiproliferative activity against human A549 cells assessed as reduction in cell viability measured after 72 hrs by MTT assay. Type of assay: functional, cell-based. Conditions: A549, 72 h. Put shortly: as §1
In the next assay the test system is NCI-H1299. Nature of the assay: Antiproliferative activity against human H1299 cells assessed as reduction in cell viability measured after 72 hrs by MTT assay. In kind it is functional, cell-based. Conditions: NCI-H1299, 72 h. Put shortly:
as §1

The target in assay [1] is Phosphoglycerate mutase 1 (Homo sapiens, UniProt P18669). Description: Inhibition of human recombinant PGAM1 by measuring decrease in OD by enzyme based assay. Put shortly:
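C-terminal His6-tagged PGAM1, Ni-NTA purified, 4.6 nM, preincubated with inhibitor in DMSO; coupled enolase/pyruvate kinase M2/LDH system in 100 mM Tris-HCl, 100 mM KCl, 5 mM MgCl2, 1 mM ADP, 0.2 mM NADH, 4 mM 3PG; NADH loss read at 340 nm. Counter-screen without PGAM1 using 4 mM 2PG. Mean ± s.d., n=3.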

Chain of Phosphoglycerate mutase 1 (P18669 whole entry): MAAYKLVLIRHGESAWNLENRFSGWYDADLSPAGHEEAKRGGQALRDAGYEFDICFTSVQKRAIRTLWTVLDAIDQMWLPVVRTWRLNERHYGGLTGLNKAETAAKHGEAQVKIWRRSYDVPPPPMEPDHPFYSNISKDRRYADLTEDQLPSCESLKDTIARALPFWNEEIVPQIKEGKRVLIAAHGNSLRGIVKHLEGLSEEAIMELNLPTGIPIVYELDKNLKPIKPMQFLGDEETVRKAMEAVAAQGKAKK

`O=C1c2ccccc2C(=O)c2c1cc(NS(=O)(=O)c1ccc(-c3ccc(Cl)cc3)cc1)c(O)c2O`: the half-maximal inhibitory concentration (IC50) is 6.6 µM with PC-9, 6.8 µM in the assay with A549, 6.3 µM in the assay on NCI-H1299 and 0.14 µM in assay [1].

As for `O=C1c2ccccc2C(=O)c2c1cc(NS(=O)(=O)c1ccc(F)c(C(F)(F)F)c1)c(O)c2O`, the figures for the IC50 (in the assay with NCI-H1299; in assay [1]) were 22.6 µM and 0.63 µM, respectively.

`CC(C)(C)c1ccc(S(=O)(=O)Nc2cc3c(c(O)c2O)C(=O)c2ccccc2C3=O)cc1`: the IC50 with PC-9 turned out to be 9.5 µM; in the assay with A549, 8.1 µM; in the assay on NCI-H1299, 10.2 µM; in assay [1], 0.49 µM.

Regarding `O=C1c2ccccc2C(=O)c2c1cc(NS(=O)(=O)C1CCCCC1)c(O)c2O`, the IC50 was 21.8 µM in the assay on NCI-H1299 and 1.75 µM in assay [1].

Consider `O=C1c2ccccc2C(=O)c2c1cc(NS(=O)(=O)c1cccs1)c(O)c2O`, for which the IC50 was 25.8 µM with NCI-H1299 and 0.84 µM in assay [1].

Turning to `O=C1c2ccccc2C(=O)c2c1cc(NS(=O)(=O)c1ccc(Cl)c(C(F)(F)F)c1)c(O)c2O`, the IC50 in the assay on PC-9 was 17.5 µM; in the assay with A549, 21.6 µM; with NCI-H1299, 13 µM; in assay [1], 0.55 µM.

As to `CN(C)S(=O)(=O)Nc1cc2c(c(O)c1O)C(=O)c1ccccc1C2=O`, in assay [1], the IC50 was more than 10 µM.

In the case of `COc1ccc(S(=O)(=O)Nc2cc3c(c(O)c2O)C(=O)c2ccccc2C3=O)c(OC)c1`, the IC50 in the assay on NCI-H1299 was 20 µM; in assay [1] it was 2.86 µM.

Turning to `O=C1c2ccccc2C(=O)c2c1cc(NS(=O)(=O)c1ccc(C3CCCCC3)cc1)c(O)c2O`, the concentration for half-maximal inhibition (IC50) with PC-9 turned out to be 11.5 µM; in the assay on A549, 11.2 µM; in the assay on NCI-H1299, 4.6 µM; in assay [1] it was 0.097 µM.

In the case of `O=C1c2ccccc2C(=O)c2c1cc(NS(=O)(=O)N1CCOCC1)c(O)c2O`, the half-inhibitory concentration (IC50) in assay [1] was more than 10 µM.

For `O=C1c2ccccc2C(=O)c2c1cc(NS(=O)(=O)c1ccc(Cl)s1)c(O)c2O`, the IC50 in the assay on PC-9 came out at 16.1 µM; in the assay on A549, 12.2 µM; in the assay on NCI-H1299 it was 17.7 µM; in assay [1], 0.55 µM.

Take `O=C1c2ccccc2C(=O)c2c1cc(NS(=O)(=O)c1ccc(-c3ccc(F)cc3)cc1)c(O)c2O`: the IC50 was 5.4 µM in the assay with PC-9, 12 µM with A549, 6.2 µM in the assay with NCI-H1299 and 0.26 µM in assay [1].

For the molecule `CS(=O)(=O)Nc1cc2c(c(O)c1O)C(=O)c1ccccc1C2=O`, the IC50 was found to be 28.5 µM in the assay with NCI-H1299 and 5.37 µM in assay [1].

`COc1ccc(S(=O)(=O)Nc2cc3c(c(O)c2O)C(=O)c2ccccc2C3=O)cc1OC`: the results for the IC50 (in the assay on NCI-H1299; in assay [1]) were 26.7 µM and 2.81 µM, respectively.

For `CCCCS(=O)(=O)Nc1cc2c(c(O)c1O)C(=O)c1ccccc1C2=O`, the IC50 in the assay on NCI-H1299 turned out to be 38.8 µM; in assay [1] it was 2.05 µM.

Regarding `O=C1c2ccccc2C(=O)c2c1cc(NS(=O)(=O)c1ccc(N3CCCCC3)cc1)c(O)c2O`, the IC50 in the assay with PC-9 amounted to 3 µM; with A549 it was 6.3 µM; in the assay on NCI-H1299 it was 10 µM; in assay [1] it was 0.33 µM.

For the molecule `O=C1c2ccccc2C(=O)c2c1cc(NS(=O)(=O)c1cccc3cccnc13)c(O)c2O`, the concentration for half-maximal inhibition (IC50) with NCI-H1299 was 47.6 µM; in assay [1], 2.05 µM.

In the case of `COc1cccc(S(=O)(=O)Nc2cc3c(c(O)c2O)C(=O)c2ccccc2C3=O)c1`, the half-inhibitory concentration (IC50) in the assay on NCI-H1299 was determined as 27.3 µM; in assay [1], 0.48 µM.

With `CN1CCN(c2ccc(S(=O)(=O)Nc3cc4c(c(O)c3O)C(=O)c3ccccc3C4=O)cc2)CC1`, the IC50 in assay [1] was more than 10 µM.

Consider `O=C1c2ccccc2C(=O)c2c1cc(NS(=O)(=O)c1ccc3ccccc3c1)c(O)c2O`, for which the half-inhibitory concentration (IC50) with PC-9 is 4.7 µM; with A549, more than 100 µM; in the assay on NCI-H1299 it was 8.7 µM; in assay [1] it was 0.19 µM.

Turning to `Cc1ccc(S(=O)(=O)Nc2cc3c(c(O)c2O)C(=O)c2ccccc2C3=O)cc1`, the IC50 in the assay on PC-9 amounted to 15.7 µM; in the assay on A549 it was 25.4 µM; in the assay on NCI-H1299 it was 7.7 µM; in assay [1] it was 0.36 µM.

For `O=C1c2ccccc2C(=O)c2c1cc(NS(=O)(=O)c1ccccc1)c(O)c2O`, the IC50 with NCI-H1299 was found to be 21.3 µM; in assay [1] it was 1.5 µM.

In the case of `O=C1c2ccccc2C(=O)c2c1cc(NS(=O)(=O)c1cccc3ccccc13)c(O)c2O`, the IC50 with PC-9 was 18.1 µM; in the assay on A549, 50.5 µM; with NCI-H1299 it was 7.7 µM; in assay [1], 1.29 µM.

For `CC1CC(C)CN(c2ccc(S(=O)(=O)Nc3cc4c(c(O)c3O)C(=O)c3ccccc3C4=O)cc2)C1` (configuration not stated), the half-maximal inhibitory concentration (IC50) was 11.6 µM in the assay on PC-9, 9.2 µM in the assay with A549, 10.3 µM in the assay with NCI-H1299 and 2.6 µM in assay [1].

The term IC50 denotes the concentration that gives 50% inhibition.
